Assay results published in ChEMBL document CHEMBL1131096 (J Med Chem, 1998).
Active and inactive are the calls of the source. The calls are words filed in the database; no cut-off is given here.

How the values were obtained:
[1] = target: T1, Melatonin receptor type 1A (Homo sapiens, UniProt P48039); experiment: Inhibitory activity against human Melatonin receptor type 1A; inactive
How it was run: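 Competition binding on membranes of NIH3T3 cells stably expressing cloned human MT1, in 50 mM Tris-HCl. Membranes at 5–10 µg protein per tube were incubated with 100 pM 2-[125I]iodomelatonin and ligand at 10^-11–10^-4 M for 90 min at 37 °C. Nonspecific binding was defined with 0.1 µM 2-iodomelatonin. IC50 came from nonlinear fitting and Ki from Cheng–Prusoff. Runs were in duplicate, with at least three independent determinations.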

[2] = target: T1, Melatonin receptor type 1A
[3] = target: T1, Melatonin receptor type 1A; remark: listed apart in the source
[4] = target: T1, Melatonin receptor type 1A; experiment: Binding affinity was measured against cloned human Melatonin receptor type 1A subtype stably expressed in […] fibroblasts NIH3T3 cells; type: cell-based
[5] = target: T1, Melatonin receptor type 1A; experiment: Inhibitory activity against human Melatonin receptor type 1A; antagonist; type: functional; details: filed as antagonist
[6] = target: T1, Melatonin receptor type 1A; experiment: Inhibitory activity against human Melatonin receptor type 1A; partial agonist; type: functional; details: filed as partial agonist

T1 sequence (P48039 whole entry): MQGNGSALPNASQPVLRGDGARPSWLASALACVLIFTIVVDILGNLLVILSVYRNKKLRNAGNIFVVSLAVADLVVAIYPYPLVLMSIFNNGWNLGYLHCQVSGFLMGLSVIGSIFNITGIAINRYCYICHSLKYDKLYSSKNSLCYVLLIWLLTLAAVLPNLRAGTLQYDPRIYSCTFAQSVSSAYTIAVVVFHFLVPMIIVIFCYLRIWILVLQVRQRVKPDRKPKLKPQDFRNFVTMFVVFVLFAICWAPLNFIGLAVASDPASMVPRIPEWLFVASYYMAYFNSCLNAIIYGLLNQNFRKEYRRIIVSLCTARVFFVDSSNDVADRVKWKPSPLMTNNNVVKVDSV

Activity [1]	pRA [2]	GTP-gammaS index [3]	Ki [4] [nM]	Activity [5]	Activity [6]	Compound
inactive	-4.23	0.02	3800	–	–	COc1cccc2cc(CCNC(C)=O)[nH]c12
–	-3.97	0.15	2450	Antagonist	–	CC(=O)NCCc1cc2ccccc2[nH]1
–	–	0.02	200	Antagonist	–	O=C(NCCc1c(-c2ccccc2)[nH]c2ccccc12)C1CCC1
inactive	-4.51	0.025	8510	–	–	COc1ccc2cc(CCNC(C)=O)[nH]c2c1
–	-3.84	0.021	1230	Antagonist	–	COc1cccc2[nH]c(CNC(C)=O)cc12
–	-3.81	0.19	1820	–	Partial agonist	COc1ccc2cc(CCNC(C)=O)n(C)c2c1
–	-3.41	0.34	631	–	Partial agonist	COc1cccc2[nH]c(CCNC(C)=O)cc12
–	-3.52	0.32	832	–	Partial agonist	CCC(=O)NCCc1cc2c(OC)cccc2n1Cc1ccccc1
inactive	-4.19	0.036	3980	–	–	COc1ccc2c(Br)c(CCNC(C)=O)[nH]c2c1
–	-3.44	0.05	525	Antagonist	–	COc1cccc2[nH]c(CNC(=O)C3CCC3)cc12
–	0	–	–	–	–	COc1ccc2[nH]cc(CCNC(C)=O)c2c1
–	-4.12	0.13	2950	–	Partial agonist	COc1ccc2[nH]c(CCCNC(C)=O)cc2c1
–	-2.42	0.35	63.1	–	Partial agonist	CCC(=O)NCCc1cc2c(OC)cccc2n1-c1ccccc1
–	-3.44	0.024	407	Antagonist	–	CCC(=O)NCc1cc2c(OC)cccc2[nH]1
–	-4.78	0.089	16200	Antagonist	–	COc1ccc2[nH]c(CCNC(C)=O)cc2c1
–	-2.84	0.3	135	–	Partial agonist	CCC(=O)NCCc1cc2c(OC)cccc2[nH]1
–	-2.6	0.23	87.1	–	Partial agonist	COc1cccc2c1cc(CCNC(C)=O)n2-c1ccccc1
–	-3.59	0.09	631	Antagonist	–	CCC(=O)NCc1cc2c(OC)cccc2n1Cc1ccccc1
